Bioassay records as filed in PubChem.
STAT3 act-1 – activators of IL-6 induced STAT3 signaling | U3A cells, IL-6 STAT3-luciferase reporter, luminescence; 100% = signal with IL-6 EC80 alone | activation (% of control), % at 5.6 µM | 0.91% of 190,000 active | AID 871;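 active means activation above the screen-wide mean of compound activation plus 3 SD, cut at about 130% in these data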
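system = STAT3-luciferase reporter U3A cells | reagent = IL-6 stimulus at 33 ng/mL final | timing = 1 h compound pre-exposure, 6 h IL-6 stimulation, 37 °C | measured by = luminescence | evaluation = % activation versus median of IL-6-stimulated wells | control set = IL-6-only wells as 100% reference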
AHR act – human AHR activation; P35869; AHR-responsive luciferase reporter cells, luminescence; activation, % at 5 µM; 2.5% of 320,000 active; in the data active means activation above about 47%
GAA850 FXN act – frataxin GAA850 promoter activation; HEK293 lucGAA850 FXN promoter luciferase reporter, 24 h; percent of 10 µM SAHA response; activation, % at 6 µM; 0.56% of 360,000 active;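 active means activation above the average of all compounds screened plus 3 SD, cutoff fixed separately per campaign, cut at about 7.5% in these data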
ABCB6 inh 2 – inhibitors of human ABC transporter ABCB6 | 0.19% of 360,000 active | fluorescence ratio to DMSO, % at 10 µM | K562-ABCB6 porphyrin accumulation, flow cytometry, 1 h; stronger effect = lower value;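 active means fluorescence ratio to DMSO below 75%, the collection mean minus 3 SD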;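 further: signal is porphyrin accumulated inside mitochondria; lower ratio means ABCB6 inhibition with less porphyrin fluorescence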
Target sequence (Q9NP58 whole entry, looked up): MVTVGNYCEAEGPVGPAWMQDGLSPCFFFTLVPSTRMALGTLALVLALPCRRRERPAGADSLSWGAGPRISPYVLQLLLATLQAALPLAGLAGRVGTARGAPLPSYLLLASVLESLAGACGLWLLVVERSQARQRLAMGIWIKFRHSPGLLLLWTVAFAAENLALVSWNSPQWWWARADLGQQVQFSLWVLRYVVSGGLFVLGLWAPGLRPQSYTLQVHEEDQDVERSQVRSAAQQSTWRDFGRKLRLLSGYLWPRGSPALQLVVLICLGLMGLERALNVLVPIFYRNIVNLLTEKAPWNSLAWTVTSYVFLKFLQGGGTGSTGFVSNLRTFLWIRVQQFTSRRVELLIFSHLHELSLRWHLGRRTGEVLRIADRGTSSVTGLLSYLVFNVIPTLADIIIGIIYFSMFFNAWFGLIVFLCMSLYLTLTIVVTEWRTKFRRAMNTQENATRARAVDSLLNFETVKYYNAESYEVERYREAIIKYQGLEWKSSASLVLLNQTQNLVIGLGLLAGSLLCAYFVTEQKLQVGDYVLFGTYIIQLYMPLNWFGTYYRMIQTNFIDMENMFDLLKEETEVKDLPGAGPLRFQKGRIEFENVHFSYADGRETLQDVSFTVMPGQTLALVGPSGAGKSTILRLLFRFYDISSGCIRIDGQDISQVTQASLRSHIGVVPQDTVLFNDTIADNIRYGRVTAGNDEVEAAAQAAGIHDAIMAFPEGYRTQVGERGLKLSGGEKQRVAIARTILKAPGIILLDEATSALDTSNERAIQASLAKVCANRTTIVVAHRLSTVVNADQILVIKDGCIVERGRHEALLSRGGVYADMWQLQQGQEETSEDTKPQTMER
STAT3 act-2 – confirmation of STAT3 signaling activators. shares compounds with STAT3 act-1. U3A STAT3-luciferase reporter, IL-6 potentiation, luminescence; U3A cells lack STAT1; 100 means same as IL-6 alone. potentiation (% of control), % at 5.7 µM. 64% of 1,200 active. AID 1267;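 active means percent activation of the STAT3 luciferase reporter above a set limit taken from the earlier primary screen, cut at about 130% in these data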
NFkB act STAT3ct – activates NF-kappaB, counter-screen to STAT3 activators | 11% of 1,200 active | activation (% of control), % at 5.7 µM | shares compounds with STAT3 act-1 | human cells, NF-kappaB reporter activation; in the data active means activation above about 120%;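 further: reporter induced by TNF-alpha stimulation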
STAT1 act STAT3c – STAT1 activation in STAT3 activator counter-screen; 13% of 1,200 active; shares compounds with STAT3 act-1; NIH 3T3 STAT1-luciferase reporter, IFN-gamma, luminescence; activation (% of control), % at 5.7 µM; AID 1318;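 active means activation above the solvent-only control well mean plus 3 SD, set per screening run, cut at about 120% in these data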
Large screens that a line does not name were inactive (follow-up assays come after a bar, where shown). Rows were chosen to be rich in hits. Some 3.3% of all compounds tested hit in one or more screens of this group.

COc1cc(NC(=O)c2noc3c2CCC3)c(OC)cc1Cl	STAT3 act-1 146 | STAT3 act-2 157 | NFkB act STAT3ct inactive | STAT1 act STAT3c inactive
O=C(NNC(=S)Nc1ccccc1Cl)C1CC1	none
CC(C)(C)OC(=O)N[C@@H](Cc1ccccc1)C(=O)N[C@@H](CO)[C@H](O)[C@@H]1C[C@@H]1C(=O)NC1CCCCC1	none (no result: STAT3 act-1)
CCOc1ccc(N2C(=O)C3Sc4[nH]c(=O)sc4C(/C=C/c4ccccc4)C3C2=O)cc1 (stereo not drawn)	STAT3 act-1 141 | STAT3 act-2 inactive | NFkB act STAT3ct inactive | STAT1 act STAT3c inactive
C#CCOCCOCCOCCNc1nc(N2CCOCC2)nc(N2CCN(C(=O)[C@H]([C@@H](C)CC)n3cc([C@@H](N)CC(C)C)nn3)CC2)n1	none (no result: STAT3 act-1)
COc1ccc(C(=O)c2sc(NC(C)C)nc2N)cc1OC	none
Cc1ccc2nc(-c3ccc(SCC(=O)Nc4nnc(C)s4)nc3)[nH]c2c1	none
O=C(CNc1ccc2ccccc2c1)N/N=C/c1cc2ccccc2nc1Cl	STAT3 act-1 144.5 | STAT3 act-2 137.6 | NFkB act STAT3ct inactive | STAT1 act STAT3c inactive
O=C(Cc1c[nH]c2ccccc12)NCc1ccc2c(c1)OCO2	STAT3 act-1 138 | STAT3 act-2 137 | NFkB act STAT3ct inactive | STAT1 act STAT3c inactive
COC(=O)c1cccc(C(=O)Nc2ccc(C)cc2Br)n1	STAT3 act-1 140.8 | STAT3 act-2 inactive | NFkB act STAT3ct inactive | STAT1 act STAT3c inactive
CN(C)S(=O)(=O)c1ccc(N2CCCC2)c(C(=O)NCc2ccc(Cl)cc2)c1	none
CC1=NN(C(N)=S)C(=O)C1N=Nc1cccc(C(=O)O)c1 (stereo not drawn)	none (no result: STAT3 act-1, AHR act)
O=C(O)CCNc1cc2ccccc2cc1C(=O)O	STAT3 act-1 142 | STAT3 act-2 inactive | NFkB act STAT3ct inactive | STAT1 act STAT3c inactive
Cc1cc(C)nc(/N=C(\N)Nc2ccc(OCc3ccccc3)cc2)n1	none
COCCSc1ccccc1C(=O)NCCc1ccccc1	STAT3 act-1 138 | STAT3 act-2 149 | NFkB act STAT3ct inactive | STAT1 act STAT3c inactive
Cc1nn(CC(=O)NCc2cc3ccccc3[nH]2)c(C)c1[N+](=O)[O-]	STAT3 act-1 138.4 | STAT3 act-2 161.2 | NFkB act STAT3ct inactive | STAT1 act STAT3c inactive
COc1ccc(C2c3[nH]c4ccccc4c3CCN2Cc2cccn2-c2ncccn2)cc1C (stereo not drawn)	STAT3 act-1 136.5 | STAT3 act-2 136.4 | NFkB act STAT3ct inactive | STAT1 act STAT3c inactive
Cc1ccc(C(=O)NCCNC(=O)c2cccnc2)cc1	none (no result: STAT3 act-1)
COCCN(CC(=O)Nc1cccc(S(=O)(=O)N2CCCC2)c1)Cc1nc2ccccc2c(=O)[nH]1	none (no result: STAT3 act-1, AHR act)
Cc1ccc(-c2nnn(CC(=O)N(c3ccccc3F)C(C(=O)NCC3CCCO3)c3c[nH]c4ccccc34)n2)cc1 (stereo not drawn)	STAT3 act-1 145 | STAT3 act-2 inactive | NFkB act STAT3ct inactive | STAT1 act STAT3c inactive
Cc1cc(C)n(C(=O)N(c2ccccc2)c2ccccc2)n1	none (no result: STAT3 act-1)
Cc1[nH]n(-c2ccccc2)c(=O)c1/C=C1/C=c2ccccc2=N1	STAT3 act-1 155.8 (no result: AHR act) | STAT3 act-2 170.3 | NFkB act STAT3ct inactive | STAT1 act STAT3c inactive
CCN1C(=O)[C@H]2[C@H]3CN=C(SCc4ccc(C#N)cc4)N3[C@@](C)(C(=O)OC)[C@H]2C1=O	none (no result: STAT3 act-1, AHR act)
CCCC(=O)Nc1c(C(=O)OCC)[nH]c2ccccc12	STAT3 act-1 169.1, AHR act 58.1 | STAT3 act-2 149.4 | NFkB act STAT3ct inactive | STAT1 act STAT3c inactive
Brc1cc2c(cc1Br)OCCOCCOCCO2	none (no result: STAT3 act-1)
COc1ccc2c(c1)c1nnc(SC)nc1n2C	STAT3 act-1 160 | STAT3 act-2 171 | NFkB act STAT3ct inactive | STAT1 act STAT3c 128
COc1ccc(Br)cc1C(=O)Nc1ccccc1N1CCCC1	none (no result: STAT3 act-1)
Cc1cc(C(=O)COC(=O)c2cccnc2Cl)c(C)n1-c1c(C)n(C)n(-c2ccccc2)c1=O	none
CCCN(CCC)C(=O)Cn1c2ccccc2c2nc(=O)cc(C)n21	STAT3 act-1 165, AHR act 51 | STAT3 act-2 161 | NFkB act STAT3ct inactive | STAT1 act STAT3c inactive
NC(=O)CC[C@H](NC(=O)c1ccc(F)cc1)C(=O)OCC(=O)NCc1ccc(F)cc1	none
CC1=C(C(=O)OCc2ccccc2)C(c2ccccc2OC(F)F)NC(=O)N1 (stereo not drawn)	none
COC(=O)c1sc(S(=O)(=O)Nc2ccc(C)cc2)c(C(=O)OC)c1C	none
CCc1ccc(/C=N/NC(=O)c2cc(-c3ccccc3OC)nc3ccccc23)s1	none
Cc1cc(C)c(C#N)c(SCc2nc3ccccc3[nH]2)n1	STAT3 act-1 185.4, AHR act 67.7 | STAT3 act-2 164.9 | NFkB act STAT3ct inactive | STAT1 act STAT3c inactive
Cc1cnc(C)c(N2CCN(Cc3nc(-c4ccccc4)no3)CC2)n1	none
CC1=NN(c2ccc(Cl)cc2)C(=O)C1C(c1cccc(O)c1)c1c(C)[nH]n(-c2ccc(Cl)cc2)c1=O (stereo not drawn)	STAT3 act-1 146, AHR act 67 | STAT3 act-2 160 | NFkB act STAT3ct inactive | STAT1 act STAT3c inactive
COCCn1nnnc1C(c1cc2cc(C)ccc2[nH]c1=O)N1CCc2ccccc21 (stereo not drawn)	STAT3 act-1 150, AHR act 65 | STAT3 act-2 inactive | NFkB act STAT3ct inactive | STAT1 act STAT3c inactive
Cc1cc(NC(=O)C2CC2)n(-c2nc3ccccc3s2)n1	STAT3 act-1 160.1 | STAT3 act-2 153.9 | NFkB act STAT3ct inactive | STAT1 act STAT3c inactive
Cc1ccc(NC(=S)c2nc3ccccc3[nH]2)cc1	none
Cc1[nH]c2ccccc2c1CN1CCc2ccccc2C1	STAT3 act-1 157.8 | STAT3 act-2 inactive | NFkB act STAT3ct inactive | STAT1 act STAT3c inactive
COC(=O)c1ccc(N2CCN(CC(=O)c3ccc(-c4ccccc4)cc3)CC2)c([N+](=O)[O-])c1	STAT3 act-1 144.1 | STAT3 act-2 137.8 | NFkB act STAT3ct inactive | STAT1 act STAT3c 123.7
Cc1nc(/N=C(\N)Nc2ccccc2)nc2ccccc12	STAT3 act-1 165.0 (no result: AHR act, GAA850 FXN act, ABCB6 inh 2) | STAT3 act-2 157.4 | NFkB act STAT3ct inactive | STAT1 act STAT3c inactive
O=S(=O)(Nc1nc2ccccc2s1)c1ccc(Cl)s1	STAT3 act-1 138.3 | STAT3 act-2 inactive | NFkB act STAT3ct inactive | STAT1 act STAT3c inactive
CCOC(=O)c1ccc(NC(=O)CN2C(=O)NC3(CCCCCCC3)C2=O)cc1	none (no result: STAT3 act-1)
COc1ccc(Br)cc1C(=O)Nc1cccc(C)c1	STAT3 act-1 157, AHR act 50 | STAT3 act-2 139 | NFkB act STAT3ct inactive | STAT1 act STAT3c inactive
O=C/C(=C\Nc1ccccn1)c1nc2ccccc2o1	STAT3 act-1 158.4 | STAT3 act-2 144.3 | NFkB act STAT3ct inactive | STAT1 act STAT3c inactive
N#C/C(=C\c1ccccc1[N+](=O)[O-])c1nc(C2CC2)cs1	STAT3 act-1 145.8, AHR act 105.6 | STAT3 act-2 154.0 | NFkB act STAT3ct inactive | STAT1 act STAT3c inactive
COC(=O)c1ccccc1S(=O)(=O)Nc1ccc2cn[nH]c2c1	STAT3 act-1 143 | STAT3 act-2 inactive | NFkB act STAT3ct inactive | STAT1 act STAT3c inactive
O=C(CN1CCCc2ccccc21)N1CCc2ccccc21	none (no result: STAT3 act-1)
Cc1cccc(-n2cc(CNCCc3nc(C)cc(C)n3)c(-c3cccc(F)c3)n2)c1	none (no result: STAT3 act-1)
